# From ChEMBL document CHEMBL1671779, “In vivo trypanosomicidal activity of imidazole- or pyrazole-based benzo[g]phthalazine derivatives against acute and chronic phases of Chagas disease” (J Med Chem, 2011)
# Active and inactive are the calls of the source.
# Key:
# Trypanosoma cruzi [1] = experiment: Effect on metabolic excretion in epimastigotes of Trypanosoma cruzi assessed as lactate excretion level at IC25 concentration after 72 hrs by nuclear magnetic resonance spectroscopy analysis; format: ADME, organism-based
# Procedure, shortened: (§1)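 Epimastigote cultures started at 5 × 10^5 cells/mL and given drug at IC25, 72 h at 28 °C. Excreted metabolites assessed by 1H NMR of spent medium, compared with cell-free medium.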
# [2] = target: Superoxide dismutase [Cu-Zn] (Homo sapiens, UniProt P00441); experiment: Inhibition of human Cu-Zn superoxide dismutase assessed as inhibition of NADPH reduction
# Procedure, shortened: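 Human erythrocyte CuZn-SOD, purchased, assayed by NAD(P)H oxidation; 1 U gives 50% inhibition of the rate. Compounds at 1, 10, 25, 50, 100 μM. IC50 by linear regression; five determinations; Newman-Keuls test.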
# Trypanosoma cruzi [3] = experiment: Effect on metabolic excretion in epimastigotes of Trypanosoma cruzi assessed as malate excretion level at IC25 concentration after 72 hrs by nuclear magnetic resonance spectroscopy analysis; format: ADME, organism-based
# Trypanosoma cruzi [4] = experiment: Effect on metabolic excretion in epimastigotes of Trypanosoma cruzi assessed as succinate excretion level at IC25 concentration after 72 hrs by nuclear magnetic resonance spectroscopy analysis; format: ADME, organism-based; procedure, shortened: as §1
# [5] = Selectivity index, ratio of IC50 for african green monkey Vero cells to IC50 for epimastigote of Trypanosoma cruzi Maracay; format: toxicity, cell-based; settings: read-out: Selectivity Index
# Mus musculus [6] = experiment: Toxicity in BALB/c mouse assessed as mortality at 5 mg/kg, ip; format: organism-based; set-up: dose 5 mg/kg, route intraperitoneal; settings: in vivo
# Trypanosoma cruzi [7] = experiment: Antitrypanosomal activity against Trypanosoma cruzi infected in african green monkey Vero cells assessed as reduction of amastigote number per infected cell at IC25 after 10 days relative to control; format: functional; set-up: scale not given: the % may be the effect or the level left
# Procedure, shortened: (§2)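 Vero cells seeded at 1 × 10^5 cells/well on coverslips and grown 2 days in MEM at 37 °C, 5% CO2. Infected with metacyclic forms at 10:1, obtained by culture in modified Grace's medium at 28 °C for 12 days. Drug present 6 h, then removed by washing; cultures grown 10 days with medium renewed every 48 h. Methanol-fixed, Giemsa-stained; >100 host cells counted; means of four determinations.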
# Trypanosoma cruzi [8] = experiment: Antitrypanosomal activity against trypomastigote of Trypanosoma cruzi infected in BALB/c mouse assessed as increase of host survival at 1 mg/kg, ip for 5 days administered 7 days after infection; format: functional
# Procedure, shortened: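 Female BALB/c mice (6-8 weeks, 25-30 g) in groups of five were infected intraperitoneally with T. cruzi metacyclic forms, with circulating parasites confirmed on day 5 by microhematocrit. They were dosed intraperitoneally at 1 mg/kg/day for five consecutive days (days 7-12 post-infection) and compared with infected untreated and uninfected controls. Deaths were recorded every two days.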
# Trypanosoma cruzi [9] = experiment: Antitrypanosomal activity against Trypanosoma cruzi infected in african green monkey Vero cells assessed as reduction of parasite infection rate at IC25 after 10 days; format: functional; set-up: scale not given: the % may be the effect or the level left; procedure, shortened: as §2
# Trypanosoma cruzi [10] = experiment: Antitrypanosomal activity against Trypanosoma cruzi infected in african green monkey Vero cells assessed as reduction of trypomastigote number per infected cell at IC25 after 10 days relative to control; format: functional; set-up: scale not given: the % may be the effect or the level left
# Trypanosoma cruzi [11] = experiment: Antitrypanosomal activity against trypomastigote of Trypanosoma cruzi infected in BALB/c mouse assessed as reduction of anti-Trypanosoma cruzi antibody level at 1 mg/kg, ip qd for 5 days measured after 120 days postinfection by ELISA; format: functional; settings: route intraperitoneal
# Procedure, shortened: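 Female BALB/c mice (6–8 weeks, 25–30 g; groups of four for serology) infected ip with 3 × 10^3 metacyclic forms. Dosed 1 mg/kg/day ip for five consecutive days, days 7–12 post-infection. Sera diluted 1:100 tested by ELISA against soluble T. cruzi epimastigote Fe-SOD antigen at days 40 and 120. Read at 490 nm; cutoff is negative-control mean + 3 SD.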
# Trypanosoma cruzi [12] = experiment: Antitrypanosomal activity against trypomastigote of Trypanosoma cruzi infected in BALB/c mouse assessed as reduction of parasitemia at 1 mg/kg, ip for 5 days measured after 40 days postinfection; format: functional, organism-based; set-up: dose 1 mg/kg
# Procedure, shortened: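 Female BALB/c mice (6–8 weeks, 25–30 g), groups of five, infected ip with 3 × 10^3 metacyclic forms. Dosed 1 mg/kg/day ip for days 7–12 post-infection. Tail blood (5 μL) diluted 1:15 in citrate/lysis buffer pH 7.2; parasites counted in Neubauer chamber; deaths recorded every two days.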
# Trypanosoma cruzi [13] = experiment: Antitrypanosomal activity against epimastigotes of Trypanosoma cruzi assessed as change in ultrastructural morphological changes at IC25 concentration after 72 hrs by transmission electron microscopy; format: functional, organism-based
# Procedure, shortened: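 Epimastigotes at 5 × 10^6 cells/mL cultured with drug at IC25 for 72 h. Pelleted at 400g, washed in PBS, then fixed in 2% formaldehyde-glutaraldehyde in 0.05 M cacodylate pH 7.4 for 2 h at 4 °C before transmission electron microscopy.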
# Trypanosoma cruzi [14] = experiment: Effect on metabolic excretion in epimastigotes of Trypanosoma cruzi assessed as acetate excretion level at IC25 concentration after 72 hrs by nuclear magnetic resonance spectroscopy analysis; format: ADME, organism-based; procedure, shortened: as §1
# Trypanosoma cruzi [15] = experiment: Effect on metabolic excretion in epimastigotes of Trypanosoma cruzi assessed as L-alanine excretion level at IC25 concentration after 72 hrs by nuclear magnetic resonance spectroscopy analysis; format: ADME, organism-based; procedure, shortened: as §1
# [16] = Inhibition of Trypanosoma cruzi iron superoxide dismutase assessed as inhibition of NADPH reduction
# Procedure, shortened: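 Maracay epimastigotes sonicated in sucrose/Tris/EDTA buffer, pH 7.8. Clarified supernatant taken through 35–85% ammonium sulfate cut, then desalted into 20 mM phosphate pH 7.8 with 1 mM EDTA. Activity measured by NAD(P)H oxidation; 1 U gives 50% inhibition of the rate. Compounds at 1, 10, 25, 50, 100 μM. IC50 by linear regression; five determinations; Newman-Keuls test.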
# Vero = experiment: Cytotoxicity against african green monkey Vero cells after 72 hrs by trypan blue assay; format: cell-based; settings: Chlorocebus sabaeus
# Procedure, shortened: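 Vero cells in MEM with 10% inactivated FCS, pH 7.2, 37 °C, 5% CO2. Seeded at 1 × 10^5 cells/mL and grown 2 days, then exposed 72 h to 1, 10, 25, 50 or 100 μM. Viability scored by trypan blue (0.1%) relative to control; IC50 obtained by linear regression.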
# Trypanosoma cruzi [17] = experiment: Antitrypanosomal activity against epimastigote of Trypanosoma cruzi Maracay after 72 hrs; format: functional, organism-based
# Procedure, shortened: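 Maracay strain epimastigotes in exponential phase, obtained in NNN medium with MEM and 20% inactivated FBS and then kept in monophasic MTL culture. Seeded at 2 × 10^6 parasites/mL with 1, 10, 25, 50 or 100 μM compound (0.01% DMSO). Parasites counted by Neubauer hemocytometer at 72 h; IC50 derived.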
# Mus musculus [18] = experiment: Toxicity in Trypanosoma cruzi infected BALB/c mouse assessed as small interstitial hemorrhage at 5 mg/kg, ip administered 90 days after postinfection by conventional light microscopic analysis; format: organism-based; set-up: dose 5 mg/kg, route intraperitoneal; settings: in vivo, 2160 h
# Procedure, shortened: (§3)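 Livers of infected mice dosed at 5 mg/kg, examined at 90 days post-infection. Paraffin sections 4–5 μm, stained with Giemsa, H&E and Masson's trichrome. Slides coded for blinded light microscopy, ≥30 fields per slide. Alterations scored 0–5.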
# Mus musculus [19] = experiment: Toxicity in Trypanosoma cruzi infected BALB/c mouse assessed as lymphocytic infiltration in portal tracts at 5 mg/kg, ip administered 90 days after postinfection by conventional light microscopic analysis; format: organism-based; set-up: dose 5 mg/kg, route intraperitoneal; settings: in vivo, 2160 h; procedure, shortened: as §3
# Mus musculus [20] = experiment: Toxicity in Trypanosoma cruzi infected BALB/c mouse assessed as lymphocytic infiltration at 5 mg/kg, ip administered 90 days after postinfection by conventional light microscopic analysis; format: organism-based; set-up: dose 5 mg/kg, route intraperitoneal; settings: in vivo, 2160 h; procedure, shortened: as §3
# Mus musculus [21] = experiment: Toxicity in Trypanosoma cruzi infected BALB/c mouse assessed as hepatic destruction at 5 mg/kg, ip administered 90 days after postinfection by conventional light microscopic analysis; format: organism-based; set-up: dose 5 mg/kg, route intraperitoneal; settings: in vivo, 2160 h; procedure, shortened: as §3
# Superoxide dismutase [Cu-Zn], sequence (P00441 whole entry): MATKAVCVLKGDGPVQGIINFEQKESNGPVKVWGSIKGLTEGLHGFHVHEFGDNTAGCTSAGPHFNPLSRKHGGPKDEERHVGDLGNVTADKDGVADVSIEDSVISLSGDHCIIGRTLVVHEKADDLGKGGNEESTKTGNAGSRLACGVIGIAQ
SMILES,IC50 [2] [µM],Activity (Trypanosoma cruzi [4]) [%],Activity (Mus musculus [6]),Activity (Trypanosoma cruzi [7]) [%],Activity (Trypanosoma cruzi [9]) [%],Activity (Trypanosoma cruzi [10]) [%],deltaA (Trypanosoma cruzi [11]) [absorbance units],Activity (Trypanosoma cruzi [12]),Activity (Trypanosoma cruzi [8]),Activity (Trypanosoma cruzi [13]),Activity (Trypanosoma cruzi [14]) [%],Activity (Trypanosoma cruzi [15]) [%],IC50 [16] [µM],other results
"c1ccc2cc3c(Nc4ccn[nH]4)nnc(Nc4ccn[nH]4)c3cc2c1 [1,4-BIS(3'-PYRAZOLYLAMINO)BENZO[G]PHTHALAZINE]",96.6,-24,Non-toxic,,,,,,,,,,,Activity (Trypanosoma cruzi [1]): -55%; Activity (Trypanosoma cruzi [3]): 100%; selectivity ratio [5]: 2.99
O=C(Cn1ccnc1[N+](=O)[O-])NCc1ccccc1 [BENZNIDAZOLE],,,,15,39,43,0.11,,,,,,,Activity (Trypanosoma cruzi [8]; route intraperitoneal): 80%
Clc1nnc(NCCCn2ccnc2)c2cc3ccccc3cc12,129,-49,Non-toxic,,,,-0.151,Active,Active,Active,-26,61,1.3,
"c1ccc2cc3c(Nc4cc[nH]n4)nnc(Nc4cc[nH]n4)c3cc2c1 [1,4-BIS(3'-PYRAZOLYLAMINO)BENZO[G]PHTHALAZINE]",,,,40,63,53,0.138,Active,Active,Active,,,22.9,IC50 (Vero): 98.3 µM; IC50 (Trypanosoma cruzi [17]): 32.8 µM
c1ccc2cc3c(NCCc4cnc[nH]4)nnc(NCCc4cnc[nH]4)c3cc2c1,366,-39,Non-toxic,,,,,,,,-30,35,,
Clc1nnc(Nc2cc[nH]n2)c2cc3ccccc3cc12,103,27,Non-toxic,56,68,63,-0.228,Active,Active,Active,-36,,17.2,Activity (Mus musculus [18]): Toxic; Activity (Trypanosoma cruzi [1]): -61%; Activity (Mus musculus [19]): Toxic; IC50 (Vero): 133 µM; IC50 (Trypanosoma cruzi [17]): 17.5 µM; selectivity ratio [5]: 7.58
Clc1nnc(NCCc2c[nH]cn2)c2cc3ccccc3cc12,787,-37,Non-toxic,,,,-0.076,Active,Active,Active,-18,22,9.4,Activity (Mus musculus [20]): Toxic; Activity (Mus musculus [21]): Toxic
c1ccc2cc3c(NCCCn4ccnc4)nnc(NCCCn4ccnc4)c3cc2c1,67.9,-27,Non-toxic,,,,0.266,Active,Active,,-22,43,28.3,
c1ccc2cc3c(NCCc4c[nH]cn4)nnc(NCCc4c[nH]cn4)c3cc2c1,,,,,,,0.044,Active,Active,Active,,,29.6,
